Source: ChEMBL document CHEMBL4680065, “Pharmacophore-based screening of diamidine small molecule inhibitors for protein arginine methyltransferases” (RSC Med Chem, 2021)

How the values were obtained:
[1] = molecular target: Protein arginine N-methyltransferase 1 (Homo sapiens, UniProt Q99873); test: Inhibition of recombinant human His-tagged PRMT1 expressed in Escherichia coli BL21 (DE3) using biotin-labeled histone H4-20 as substrate incubated for 8 mins in presence of [3H]-SAM cofactor by scintillation proximity assay
Chain of Protein arginine N-methyltransferase 1 (Q99873 whole entry): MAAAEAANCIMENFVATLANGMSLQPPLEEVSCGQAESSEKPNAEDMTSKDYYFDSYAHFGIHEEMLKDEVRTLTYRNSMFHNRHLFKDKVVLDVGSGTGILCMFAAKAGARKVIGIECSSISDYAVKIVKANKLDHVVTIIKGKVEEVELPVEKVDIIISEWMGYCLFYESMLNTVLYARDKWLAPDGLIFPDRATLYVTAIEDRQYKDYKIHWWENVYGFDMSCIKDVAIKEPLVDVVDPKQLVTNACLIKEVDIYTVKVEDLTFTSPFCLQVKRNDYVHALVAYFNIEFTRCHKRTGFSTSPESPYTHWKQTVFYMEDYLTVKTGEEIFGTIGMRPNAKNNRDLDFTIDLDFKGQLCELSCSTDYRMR

[2] = molecular target: T1, Histone-arginine methyltransferase CARM1 (Homo sapiens, UniProt Q86X55); test: Inhibition of recombinant GST-tagged CARM1 (unknown origin) expressed in Escherichia coli using […] incubated for 120 mins in presence of [3H]-SAM cofactor by radioactive filter plate assay
T1 sequence (Q86X55 whole entry): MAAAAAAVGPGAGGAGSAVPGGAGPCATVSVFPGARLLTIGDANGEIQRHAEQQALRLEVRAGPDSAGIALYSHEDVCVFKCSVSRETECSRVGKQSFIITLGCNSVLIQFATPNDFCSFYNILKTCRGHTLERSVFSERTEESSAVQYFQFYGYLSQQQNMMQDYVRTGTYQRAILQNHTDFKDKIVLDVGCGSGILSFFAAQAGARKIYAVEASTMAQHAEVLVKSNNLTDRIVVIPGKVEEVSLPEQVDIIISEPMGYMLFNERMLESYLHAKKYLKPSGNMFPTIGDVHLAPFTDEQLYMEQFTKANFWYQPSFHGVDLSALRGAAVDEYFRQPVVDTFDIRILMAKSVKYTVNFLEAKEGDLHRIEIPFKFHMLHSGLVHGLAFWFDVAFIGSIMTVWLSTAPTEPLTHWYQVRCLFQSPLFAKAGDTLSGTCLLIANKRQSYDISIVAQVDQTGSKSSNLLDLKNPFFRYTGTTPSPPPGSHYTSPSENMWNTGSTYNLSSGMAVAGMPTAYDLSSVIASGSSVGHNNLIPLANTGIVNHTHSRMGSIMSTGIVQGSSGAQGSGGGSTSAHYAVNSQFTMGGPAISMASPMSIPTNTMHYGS

[3] = molecular target: Protein arginine N-methyltransferase 6 (Homo sapiens, UniProt Q96LA8); test: Inhibition of PRMT6 (unknown origin) using biotin-labeled SMD1 as substrate incubated for 30 mins in presence of [3H]-SAM cofactor by scintillation proximity assay
Chain of Protein arginine N-methyltransferase 6 (Q96LA8 whole entry): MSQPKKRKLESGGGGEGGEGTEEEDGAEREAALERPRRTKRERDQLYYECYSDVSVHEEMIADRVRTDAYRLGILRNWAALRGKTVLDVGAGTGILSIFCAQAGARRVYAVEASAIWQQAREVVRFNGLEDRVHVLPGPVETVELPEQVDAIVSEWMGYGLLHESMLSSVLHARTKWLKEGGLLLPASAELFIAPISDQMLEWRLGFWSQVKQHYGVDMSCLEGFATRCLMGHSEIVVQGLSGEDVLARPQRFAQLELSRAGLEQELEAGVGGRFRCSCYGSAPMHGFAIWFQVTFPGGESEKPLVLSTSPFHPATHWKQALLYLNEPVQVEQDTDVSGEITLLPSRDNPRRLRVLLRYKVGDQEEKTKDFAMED

[4] = molecular target: Protein arginine N-methyltransferase 8 (Homo sapiens, UniProt Q9NR22); test: Inhibition of recombinant His-tagged human PRMT8 expressed in Escherichia coli BL21 (DE3) using biotin-labeled histone H4-20 peptide as substrate incubated for 8 mins in presence of [3H]-SAM cofactor by scintillation proximity assay
Chain of Protein arginine N-methyltransferase 8 (Q9NR22 whole entry): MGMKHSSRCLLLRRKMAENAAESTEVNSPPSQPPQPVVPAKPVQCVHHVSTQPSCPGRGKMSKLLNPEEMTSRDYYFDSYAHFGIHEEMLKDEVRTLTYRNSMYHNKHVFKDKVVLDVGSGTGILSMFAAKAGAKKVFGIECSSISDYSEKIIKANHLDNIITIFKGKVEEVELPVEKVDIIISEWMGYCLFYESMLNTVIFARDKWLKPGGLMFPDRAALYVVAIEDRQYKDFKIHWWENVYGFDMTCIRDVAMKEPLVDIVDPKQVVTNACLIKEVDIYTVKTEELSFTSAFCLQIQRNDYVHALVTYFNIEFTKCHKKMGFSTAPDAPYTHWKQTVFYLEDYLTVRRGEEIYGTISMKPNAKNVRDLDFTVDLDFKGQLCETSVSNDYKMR
Method in brief: (§1)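 The inhibitor was serially diluted and added to the enzyme, [3H]-SAM and substrate mixture, and methylated substrate was quantified by scintillation proximity assay. Reactions were held at initial rate, with yield under 10% and substrate near Km. PRMT3, PRMT8 and G9a were His-tagged human proteins, and PRMT7 was GST-tagged, all expressed in E. coli and affinity-purified.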

PRMT5/MEP50 complex = PRMT5/MEP50 complex (Homo sapiens, UniProt O14744); test: Inhibition of PRMT5/MEP50 (unknown origin) using biotin-labeled histone H4-20 peptide as substrate incubated for 8 mins in presence of [3H]-SAM cofactor by scintillation proximity assay; format: protein-complex assay
Chain of PRMT5/MEP50 complex (O14744 whole entry): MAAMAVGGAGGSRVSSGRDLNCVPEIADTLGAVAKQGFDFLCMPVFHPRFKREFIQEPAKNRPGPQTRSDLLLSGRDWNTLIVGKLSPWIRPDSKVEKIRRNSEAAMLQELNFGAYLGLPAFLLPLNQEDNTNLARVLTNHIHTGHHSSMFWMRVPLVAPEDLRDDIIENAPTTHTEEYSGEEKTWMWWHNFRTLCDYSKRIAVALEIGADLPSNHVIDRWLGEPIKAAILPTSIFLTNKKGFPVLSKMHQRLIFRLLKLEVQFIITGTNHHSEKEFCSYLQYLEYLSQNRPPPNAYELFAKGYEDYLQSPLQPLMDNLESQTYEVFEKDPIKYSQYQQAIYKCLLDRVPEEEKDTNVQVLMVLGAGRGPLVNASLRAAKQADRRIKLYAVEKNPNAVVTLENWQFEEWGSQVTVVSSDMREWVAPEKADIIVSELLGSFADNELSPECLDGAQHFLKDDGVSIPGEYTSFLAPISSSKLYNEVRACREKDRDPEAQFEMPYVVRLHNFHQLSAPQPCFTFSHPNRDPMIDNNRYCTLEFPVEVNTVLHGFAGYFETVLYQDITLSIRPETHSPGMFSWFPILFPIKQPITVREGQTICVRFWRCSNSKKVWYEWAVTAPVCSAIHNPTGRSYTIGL
Chain of PRMT5/MEP50 complex (Q9BQA1 whole entry, further chain): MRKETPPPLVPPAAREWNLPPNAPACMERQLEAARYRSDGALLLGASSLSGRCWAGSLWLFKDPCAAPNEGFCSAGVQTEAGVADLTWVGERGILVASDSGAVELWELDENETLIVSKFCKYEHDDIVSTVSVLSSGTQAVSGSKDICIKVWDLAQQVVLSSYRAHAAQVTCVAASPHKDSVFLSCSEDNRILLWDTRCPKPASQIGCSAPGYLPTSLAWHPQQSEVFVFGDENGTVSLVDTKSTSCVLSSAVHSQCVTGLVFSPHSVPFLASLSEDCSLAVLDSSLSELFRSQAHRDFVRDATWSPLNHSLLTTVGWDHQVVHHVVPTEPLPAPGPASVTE
Method in brief: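 Part of a methyltransferase selectivity panel. Test compound was serially diluted into a mixture of enzyme, [3H]-SAM cofactor and substrate. Methylated substrate was quantified by scintillation proximity assay. Reactions were held at initial-rate conditions with substrate turnover under 10%, and substrate concentrations were near Km.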

[5] = molecular target: Protein arginine N-methyltransferase 3 (Homo sapiens, UniProt O60678); test: Inhibition of recombinant human His-tagged PRMT3 expressed in Escherichia coli BL21 (DE3) using biotin-labeled SMD1 as substrate incubated for 10 mins in presence of [3H]-SAM cofactor by scintillation proximity assay; method in brief: as §1
Chain of Protein arginine N-methyltransferase 3 (O60678 whole entry): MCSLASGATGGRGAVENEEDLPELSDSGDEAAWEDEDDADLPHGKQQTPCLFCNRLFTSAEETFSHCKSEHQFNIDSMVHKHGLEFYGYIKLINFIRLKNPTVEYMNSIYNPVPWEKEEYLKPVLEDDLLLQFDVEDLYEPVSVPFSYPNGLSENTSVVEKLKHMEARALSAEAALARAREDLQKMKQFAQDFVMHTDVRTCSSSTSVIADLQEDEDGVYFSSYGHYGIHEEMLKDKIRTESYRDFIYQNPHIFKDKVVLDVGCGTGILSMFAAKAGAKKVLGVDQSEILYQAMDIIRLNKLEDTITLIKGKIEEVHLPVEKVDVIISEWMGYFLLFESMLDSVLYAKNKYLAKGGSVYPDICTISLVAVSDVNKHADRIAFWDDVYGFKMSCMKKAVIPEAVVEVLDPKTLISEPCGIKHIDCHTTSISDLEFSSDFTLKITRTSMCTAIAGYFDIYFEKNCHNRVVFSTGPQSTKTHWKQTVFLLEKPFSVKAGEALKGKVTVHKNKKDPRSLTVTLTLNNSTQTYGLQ

[6] = molecular target: T2, Histone-lysine N-methyltransferase EHMT2 (Homo sapiens, UniProt Q96KQ7); test: Inhibition of recombinant His-tagged human G9a expressed in Escherichia coli BL21 (DE3) using biotin-labeled histone H3-20 peptide as substrate incubated for 30 mins in presence of [3H]-SAM cofactor by scintillation proximity assay; method in brief: as §1
T2 sequence (Q96KQ7 whole entry): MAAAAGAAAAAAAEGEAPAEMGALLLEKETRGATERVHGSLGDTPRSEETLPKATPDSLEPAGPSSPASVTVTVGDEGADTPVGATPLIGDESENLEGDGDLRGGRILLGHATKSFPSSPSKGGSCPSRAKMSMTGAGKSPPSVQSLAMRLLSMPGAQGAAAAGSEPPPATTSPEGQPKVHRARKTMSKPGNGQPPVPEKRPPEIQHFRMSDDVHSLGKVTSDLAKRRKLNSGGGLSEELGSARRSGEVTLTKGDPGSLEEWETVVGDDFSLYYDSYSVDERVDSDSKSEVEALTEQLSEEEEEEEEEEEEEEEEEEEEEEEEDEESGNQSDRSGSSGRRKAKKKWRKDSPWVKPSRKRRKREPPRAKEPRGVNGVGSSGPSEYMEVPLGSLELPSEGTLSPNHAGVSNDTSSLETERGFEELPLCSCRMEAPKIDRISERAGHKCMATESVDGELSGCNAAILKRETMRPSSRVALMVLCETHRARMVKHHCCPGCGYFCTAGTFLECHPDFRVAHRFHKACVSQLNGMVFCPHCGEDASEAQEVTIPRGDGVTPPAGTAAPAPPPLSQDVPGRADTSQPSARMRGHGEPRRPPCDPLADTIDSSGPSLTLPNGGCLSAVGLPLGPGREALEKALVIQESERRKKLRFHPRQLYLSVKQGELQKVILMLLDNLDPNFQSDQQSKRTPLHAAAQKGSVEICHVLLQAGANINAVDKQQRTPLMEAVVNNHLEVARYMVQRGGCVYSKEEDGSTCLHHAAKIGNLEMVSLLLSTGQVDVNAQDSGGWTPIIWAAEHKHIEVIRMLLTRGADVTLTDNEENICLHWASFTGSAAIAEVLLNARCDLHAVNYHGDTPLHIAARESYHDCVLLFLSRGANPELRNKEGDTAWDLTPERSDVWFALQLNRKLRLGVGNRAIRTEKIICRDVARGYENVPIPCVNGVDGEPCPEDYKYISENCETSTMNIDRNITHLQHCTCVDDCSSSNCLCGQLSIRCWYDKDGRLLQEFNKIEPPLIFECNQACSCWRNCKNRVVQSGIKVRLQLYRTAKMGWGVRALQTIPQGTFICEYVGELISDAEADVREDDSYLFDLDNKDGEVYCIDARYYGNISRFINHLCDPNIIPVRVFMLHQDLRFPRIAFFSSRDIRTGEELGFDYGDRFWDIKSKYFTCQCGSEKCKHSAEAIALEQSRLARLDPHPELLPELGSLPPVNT

[7] = molecular target: T3, Protein arginine N-methyltransferase 7 (Homo sapiens, UniProt Q9NVM4); test: Inhibition of recombinant GST-tagged PRMT7 (unknown origin) expressed in Escherichia coli using biotin-labeled SMD1 as substrate incubated for 120 mins in presence of [3H]-SAM cofactor by scintillation proximity assay; method in brief: as §1
T3 sequence (Q9NVM4 whole entry): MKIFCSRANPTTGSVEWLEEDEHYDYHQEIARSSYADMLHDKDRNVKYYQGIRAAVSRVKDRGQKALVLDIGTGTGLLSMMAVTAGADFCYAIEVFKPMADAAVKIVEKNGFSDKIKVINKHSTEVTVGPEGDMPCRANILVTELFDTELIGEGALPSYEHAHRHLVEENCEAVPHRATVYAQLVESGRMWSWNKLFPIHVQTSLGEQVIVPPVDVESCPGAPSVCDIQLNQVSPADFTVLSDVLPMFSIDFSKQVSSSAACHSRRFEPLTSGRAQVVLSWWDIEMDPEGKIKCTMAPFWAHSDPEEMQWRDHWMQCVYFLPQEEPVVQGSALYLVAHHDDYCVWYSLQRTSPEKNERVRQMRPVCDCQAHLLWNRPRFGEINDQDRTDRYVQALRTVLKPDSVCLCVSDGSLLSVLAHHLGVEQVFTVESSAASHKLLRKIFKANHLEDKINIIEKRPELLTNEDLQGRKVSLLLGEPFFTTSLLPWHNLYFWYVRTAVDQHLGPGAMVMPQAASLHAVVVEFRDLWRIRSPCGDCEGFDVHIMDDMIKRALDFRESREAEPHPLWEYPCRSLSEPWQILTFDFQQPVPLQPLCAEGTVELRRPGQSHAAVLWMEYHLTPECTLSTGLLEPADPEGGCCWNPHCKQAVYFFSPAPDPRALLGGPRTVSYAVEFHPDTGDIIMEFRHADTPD

N=C(N)c1ccc(NC(=O)c2cc3cc(C(=N)N)ccc3o2)cc1
IC50 [1]: > 100 µM

CNC(=N)N/N=C(/C)c1ccc2oc3ccc(/C(C)=N/NC(=N)NC)cc3c2c1
IC50 [2]: 15.5 µM | IC50 [3]: 6.01 µM | IC50 [4]: 17.6 µM | IC50 (PRMT5/MEP50 complex): 18.9 µM | IC50 [5]: 8.2 µM | IC50 [6]: 4.7 µM | IC50 [1]: 6.9 µM | IC50 [7]: 23.3 µM

N=C(N)c1ccc2cc(CCc3cc4ccc(C(=N)N)cc4o3)[nH]c2c1
IC50 [1]: > 10 µM

CNCC(=O)NC1=CC2C(=O)c3ccc(NC(=O)CNC)cc3C(=O)C2C=C1 (stereo not given)
IC50 [2]: 12.4 µM | IC50 [3]: 84.5 µM | IC50 [4]: 43.7 µM | IC50 (PRMT5/MEP50 complex): > 500 µM | IC50 [5]: 11.6 µM | IC50 [6]: > 1000 µM | IC50 [7]: 288 µM

N=C(N)c1ccc2cc(/C=C/c3cc4ccc(C(=N)N)cc4o3)[nH]c2c1
IC50 [1]: 2.4 µM

C(=C\c1cc2ccc(C3=NCCN3)cc2[nH]1)/c1cc2ccc(C3=NCCN3)cc2[nH]1
IC50 [1]: 6.2 µM

C(=C/c1cc2ccc(C3=NCCN3)cc2o1)/c1cc2ccc(C3=NCCN3)cc2[nH]1
IC50 [1]: 7.6 µM

N=C(N)c1ccc(/C=C/c2cc3cc(C(=N)N)ccc3o2)cc1
IC50 [1]: 10 µM

C1=C(/C=C/c2ccc3cc(C4=NCCN4)[nH]c3c2)Cc2cc(C3=NCCN3)ccc21
IC50 [1]: 5 µM

N=C(N)c1ccc(NC(=O)c2cc3ccc(C(=N)N)cc3o2)cc1
IC50 [1]: > 100 µM

C(=C\c1cc2ccc(C3=NCCN3)cc2[nH]1)/c1ccc(Oc2ccc(C3=NCCN3)cc2)cc1
IC50 [1]: 16.3 µM

N=C(N)c1ccc2[nH]c(/C=C/c3cc4cc(C(=N)N)ccc4o3)cc2c1
IC50 [1]: 7.7 µM

O=C(Nc1ccc(C2=NCCN2)cc1)c1cc2ccc(C3=NCCN3)cc2o1
IC50 [1]: > 100 µM

C(=C/c1cc2ccc(C3=NCCN3)cc2o1)/c1cc2cc(C3=NCCN3)ccc2[nH]1
IC50 [1]: 7.9 µM

N=C(N)c1ccc(-c2ccc(-c3ccc(C(=N)N)cc3)o2)cc1 [FURAMIDINE]
IC50 [1]: 8.9 µM

c1cc2cc(-c3ccc4oc(C5=NCCN5)cc4c3)[nH]c2cc1C1=NCCN1
IC50 [2]: 155 µM | IC50 [3]: 12.9 µM | IC50 [4]: 60.1 µM | IC50 (PRMT5/MEP50 complex): > 500 µM | IC50 [5]: 19 µM | IC50 [6]: 39.7 µM | IC50 [7]: 248 µM

O=C(Nc1ccc(C2=NCCN2)cc1)c1cc2cc(C3=NCCN3)ccc2o1
IC50 [1]: > 100 µM

N=C(N)c1ccc2sc(/C=C/c3cc4ccc(C(=N)N)cc4o3)cc2c1
IC50 [1]: 16.5 µM

Nc1nc(N)c2nc3c(ccc4ccccc43)nc2n1
IC50 [2]: 9.1 µM | IC50 [3]: 62.9 µM | IC50 [4]: 167 µM | IC50 (PRMT5/MEP50 complex): 62.1 µM | IC50 [5]: 55.7 µM | IC50 [6]: 81.5 µM | IC50 [7]: 126 µM

N=C(N)c1ccc2[nH]c(/C=C/c3cc4ccc(C(=N)N)cc4o3)cc2c1
IC50 [1]: 7.5 µM
